TLR4-MyD88 BLA = inhibitors of human TLR4-MyD88 binding; O00206+Q99836; HeLa CL3-4 TLR4/MyD88 BLA complementation, FRET ratio; inhibition, % at 8.4 µM; 200,000 compounds, 0.18% hits; in the data active = inhibition above about 25%;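 note: 0% = vehicle and 100% = reference inhibitor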
Target sequence (O00206 whole entry, looked up): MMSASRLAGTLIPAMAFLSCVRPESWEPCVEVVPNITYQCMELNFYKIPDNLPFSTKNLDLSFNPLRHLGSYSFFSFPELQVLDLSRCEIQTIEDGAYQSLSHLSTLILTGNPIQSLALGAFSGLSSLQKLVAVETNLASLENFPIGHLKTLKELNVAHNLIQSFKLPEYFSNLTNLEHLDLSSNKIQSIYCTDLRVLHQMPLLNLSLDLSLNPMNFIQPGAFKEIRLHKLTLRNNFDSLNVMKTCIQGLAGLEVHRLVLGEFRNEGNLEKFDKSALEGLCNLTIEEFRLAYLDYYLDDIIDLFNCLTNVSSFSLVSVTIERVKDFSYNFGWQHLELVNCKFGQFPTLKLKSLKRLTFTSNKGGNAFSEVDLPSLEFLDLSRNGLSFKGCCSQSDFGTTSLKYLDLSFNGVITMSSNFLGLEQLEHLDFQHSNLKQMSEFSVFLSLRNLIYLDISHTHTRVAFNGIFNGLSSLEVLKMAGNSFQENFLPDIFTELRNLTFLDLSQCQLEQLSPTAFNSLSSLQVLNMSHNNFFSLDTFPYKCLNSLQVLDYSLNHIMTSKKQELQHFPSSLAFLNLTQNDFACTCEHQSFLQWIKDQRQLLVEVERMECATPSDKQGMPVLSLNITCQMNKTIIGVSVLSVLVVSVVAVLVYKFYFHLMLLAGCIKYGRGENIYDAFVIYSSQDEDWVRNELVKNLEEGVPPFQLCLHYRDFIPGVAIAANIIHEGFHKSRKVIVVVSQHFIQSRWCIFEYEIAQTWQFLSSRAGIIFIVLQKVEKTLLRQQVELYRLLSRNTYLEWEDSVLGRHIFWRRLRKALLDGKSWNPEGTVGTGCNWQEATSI
Target sequence (Q99836 whole entry, looked up): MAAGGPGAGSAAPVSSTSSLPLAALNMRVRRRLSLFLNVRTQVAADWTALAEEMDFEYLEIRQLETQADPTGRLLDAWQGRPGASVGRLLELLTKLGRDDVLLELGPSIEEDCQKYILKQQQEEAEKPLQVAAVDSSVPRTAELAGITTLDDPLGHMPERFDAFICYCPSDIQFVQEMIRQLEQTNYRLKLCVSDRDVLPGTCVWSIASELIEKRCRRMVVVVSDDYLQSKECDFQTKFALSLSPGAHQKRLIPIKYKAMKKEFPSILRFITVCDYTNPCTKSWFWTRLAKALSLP
UPR CHOP act = apoptotic UPR (CHOP) activation. CHO-CHOP luciferase reporter, luminescence; percent of tunicamycin response over DMSO baseline. activation, % at 10 µM. 330,000 compounds, 0.34% hits;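 active = at 10 µM dose, activation of 40% or more, normalized to positive control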;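 note: 100% = tunicamycin at 10 µg/mL and 0% = DMSO alone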
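assay system = CHO CHOP reporter cells | amount = 500 CHO-CHOP cells per well | buffer or medium = F12 with 10% FBS | incubation = 16-18 h cell attachment, then 6 h compound exposure, 37 °C | detection = luminescence read with Steady-Glo | read-out = percent activation relative to tunicamycin control | controls = tunicamycin high control, DMSO low control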
TLR9-MyD88 inh = inhibitors of human TLR9-MyD88 binding | CHO BLA complementation TLR9-MyD88, CCF4 FRET ratio | Q9NR96+Q99836 | AID 504734 | inhibition, % at 4.98 µM | 340,000 compounds, 0.21% hits;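 active = inhibition above the mean over all tested compounds plus 3 SD, cut at about 21% in these data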;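 note: 0% = DMSO only wells and 100% = clavulanate BLA inhibitor control wells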
NOD2 RIPK2 PPI = NOD2-RIPK2 protein interaction inhibition; 360,000 compounds, 0.38% hits; AID 624267; CHO BLA complementation NOD2-RIPK2, CCF4 ratio; O43353; inhibition, % at 4.98 µM; in the data active = inhibition above about 21%;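 note: 0% = vehicle only and 100% = reference blocker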
UPR XBP1 act = adaptive UPR (XBP1) activation; CHO-XBP1 luciferase reporter, IRE1-XBP1 UPR activation, luminescence; percent of tunicamycin response, DMSO as zero; AID 463104; activation, % at 20 µM; 330,000 compounds, 0.33% hits;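 active = versus positive control, 20 µM dose yields 30% or more activation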;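 note: 100% = tunicamycin at 10 µg/mL and 0% = DMSO only wells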
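Material – CHO cell line with stable XBP1 luciferase reporter · Buffer or medium – F12 plus 10% FBS · Compound – single point, 20 µM final compound, 1% DMSO · Schedule – 16-18 h cell attachment at 37 °C, then 6 h compound exposure · Signal – Steady-Glo luminescence read · Benchmarks – high control tunicamycin 10 µg/mL final, low control DMSO vehicle only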
CHOP inh = CHOP inhibition in unfolded protein response. CHO-K1 CHOP-promoter luciferase, tunicamycin-induced, 15-18 h. inhibition, % at 10 µM. 220,000 compounds, 3.8% hits;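 active = compounds that reduced the stress-induced luciferase reporter signal by more than about 70% of percent inhibition, limit read from the data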;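 note: 0% = tunicamycin plus vehicle and 100% = wells without tunicamycin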
An asterisk follows results filed as active; . = no result shown; ! = a repeat was not active. This is one part of a sample in which hits are shown more often than they occur.

SMILES	TLR4-MyD88 BLA	UPR CHOP act	TLR9-MyD88 inh	NOD2 RIPK2 PPI	UPR XBP1 act	CHOP inh
Nc1nc(-c2ccccc2)c(N=Nc2cccc3ccccc23)s1	-2	-1	-5	-15	0	30
Cc1cccc2sc(N(CCN(C)C)C(=O)c3cc(Cl)sc3Cl)nc12	5	2	-2	-7	2	72*
Oc1cccc(-c2nc3ccc4ccccc4c3c3c2CCC3)c1	-6	4	-4	-17	3	82*
COc1cc(C(=O)C(=O)N2CCC(Cc3ccccc3)CC2)cc2ccccc12	.	.	.	3	.	.
Nc1c(S(=O)(=O)c2cccs2)c2nc3ccccc3nc2n1/N=C/c1cccc(O)c1	2	18	2	2	9	89*
CC(C)(NO)/C(=N\O)c1ccccc1	6	-4	2	-13	-1	72*
CCOC(=O)c1sc2nccc(N(C)C)c2c1N=CNOCc1ccccc1	5	0	1	-13	3	75*
CC(O)CNC1c2ccccc2CC1O (stereo not given)	.	.	-4	-2	.	.
CCOc1ccccc1C(=O)Nc1nnc(C(C)C)s1	0	3	-12	-12	9	76*
Clc1ccccc1C(c1ccccc1)(c1ccccc1)n1ccnc1	-5	12	-1	0	-5	88*!
C=CCn1cnc2scc(-c3ccc(C)cc3)c2c1=O	1	-2	6	-4	0	75*
O=C(NCc1ccco1)C1CCCN(c2nnc(-n3cccc3)s2)C1 (stereo not given)	.	-1	7	-6	-3	.
c1ccc2c3c([nH]c2c1)-c1[nH]ncc1CC3	-5	4	1	-4	2	71*
CCOC(=O)c1c(-c2ccc(-c3ccccc3)cc2)csc1NC(=O)C1C2CCC(O2)C1C(=O)O (stereo not given)	5	-1	-8	-11	-3	88*
CC(C)c1cn(CC[C@@H]2CC[C@H](NS(=O)(=O)c3ccc(F)cc3)[C@@H](CO)O2)nn1	.	.	.	0	.	.
C[C@H]1CN([C@@H](C)CO)C(=O)CCCn2nncc2CO[C@@H]1CN(C)S(=O)(=O)c1ccccc1	.	.	3	0	.	.
CC(c1ccccc1C(O)c1ccccc1)N(C)C (stereo not given)	7	-2	-5	6	0	25
Cc1cc(C(=O)N/N=C/c2cc(Br)cc(Br)c2OC(=O)c2cccc(F)c2)n[nH]1	-16	-1	-15	-4	2	92*
Cc1ccc(C)c(S(=O)(=O)Nc2ccc(C(=O)N3CCOCC3)cc2)c1	.	.	-15	-1	.	.
CC1(C)CC(=O)C=C(c2ccc(-c3ccc(S(C)(=O)=O)cc3)cc2)C1=O	.	.	3	-4	.	.
O=C(Nc1ccc(C(=O)N2CCCC2)cc1)c1ccc(F)cc1Cl	.	0	-4	-13	-4	.
C#CCNC(=O)C[C@@H]1C[C@@]2(C(=O)OCC)CCC=C2N(CCC2=CCCCC2)C1=O	.	.	.	-4	.	.
C[C@H](NC(=O)c1nc[nH]c1C(=O)N(C)CCO)c1ccccc1	.	.	.	-3	.	.
COc1ccc(N2CCN(C(=O)C(=O)c3ccc(F)cc3)CC2)cc1	.	.	.	-2	.	.
O=C(CCc1ccccc1)NC(NC(=S)Nc1ccc(Cl)cc1)C(Cl)(Cl)Cl (stereo not given)	-7	24	0	8	4	62
O=C1NC(=O)/C(=C\c2ccc(OCc3cccc([N+](=O)[O-])c3)cc2)N1	0	4	1	-3	6	76*
CC1C(c2ccccc2)N(C)C(c2ccccc2)CC1(O)c1ccc(F)cc1 (stereo not given)	0	.	-4	-7	.	85*
COc1ccc(O)c(/C=N/NC(=O)c2ccc(CSc3nc(C)cc(C)n3)cc2)c1	2	-2	7	-12	-3	71*

Screening data from PubChem BioAssay.
